Here are results for 29 compounds from ChEMBL document CHEMBL1149430, “Optimization of diarylamines as non-nucleoside inhibitors of HIV-1 reverse transcriptase” (Bioorg Med Chem Lett, 2006).

One experiment has as its system MT2. Description: Cytotoxicity against human MT2 cells by MTT assay. Type of experiment: functional. (Formazan colour is commonly taken as a measure of viable cells.)
The test system of experiment [1] is Human immunodeficiency virus 1. Description: Antiviral activity against HIV1 3B in MT2 cells by MTT assay. The experiment is classed as functional, organism-based. An outline of the steps: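 HIV-1 IIIB infection of MT-2 human T cells, with MTT colorimetric read-out of cell protection.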
Where [2] appears, read: Human immunodeficiency virus 1, 3B, MT2, read-out: EC50.

On to `Clc1ccc(Nc2nccs2)cc1OCC1=CCCC1`, for which the CC50 – broadly, the concentration that lowers cell viability or growth by half – with MT2 came to 15 µM. The EC50 (in general, the concentration at which the effect is half-maximal) in experiment [1] (setting [2]) was found to be 5 µM.
With `COCc1ccnc(Nc2ccc(Cl)c(OCC=C(C)C)c2)n1`, in the experiment with MT2, the CC50 is > 25 µM. Besides, in experiment [1] (mt2), the EC50 entry is listed as “Not Active”.
For `N#Cc1ccc(Nc2nccs2)cc1OCc1ccsc1` the same measures were 1.1 µM and “Not Active”.
Take `N#Cc1ccc(Nc2nccs2)cc1OCc1nccs1`: the CC50 in the experiment on MT2 worked out at 20 µM. The EC50 in experiment [1] (setting [2]) is 4.5 µM.
For the compound `COc1cc(OC)nc(Nc2ccc(Cl)c(OCC=C(C)C)c2)n1`, in the experiment with MT2, the CC50 was 28 µM.
In turn, `N#Cc1ccc(Nc2nccs2)cc1OCc1ccoc1` registered a CC50 in the experiment with MT2 of 4 µM. Further, the EC50 result in experiment [1] (mt2) is “Not Active”.
In the experiment on MT2, `CC(C)=CCOc1cc(Nc2ncccn2)ccc1Cl` had a CC50 of 2.5 µM.
Take `CC(C)=CCOc1cc(Nc2nccs2)ccc1C(=O)O`: the midpoint of cytotoxicity in the experiment with MT2, the CC50, lay at 17 µM. Besides, the EC50 result in experiment [1] (mt2) is “Not Active”.
In the experiment on MT2, `Clc1ccc(Nc2nccs2)cc1OCc1ccccc1` registered a CC50 of 17 µM. Moreover, in experiment [1] (setting [2]), the concentration giving a half-maximal response (EC50) was 6 µM.
In the experiment on MT2, `CC(C)=CCOc1cc(Nc2nccc(CO)n2)ccc1Cl` had a CC50 of 0.22 µM. The EC50 result in experiment [1] (mt2) is given as “Not Active”.
Compound `CC(C)=CCOc1cc(Nc2nccs2)ccc1C#N` had a CC50 in the experiment on MT2 of 0.75 µM.
For the compound `N#Cc1ccc(Nc2nccs2)cc1OCC1=CCCC1`, the CC50 in the experiment with MT2 came to 1.7 µM. Further, the EC50 entry in experiment [1] (mt2) was “Not Active”.
The like results for `Clc1ccc(Nc2nccs2)cc1OCc1nccs1` were, in that order, 20 µM and “Not Active”.
Take `N#Cc1ccc(Nc2nccs2)cc1OCc1ccco1`: half-maximal cytotoxicity in the experiment with MT2 (CC50) was put at 18 µM. The EC50 in experiment [1] (setting [2]) amounted to 1.2 µM.
The like results for `Clc1ccc(Nc2nccs2)cc1OCc1ccoc1` were, in that order, 26 µM and 7 µM.
On to `CC1=C(COc2cc(Nc3nccs3)ccc2Cl)CCC1`, for which, in the experiment with MT2, the 50% cytotoxic concentration (CC50) was 11 µM. For the same compound, the EC50 result in experiment [1] (mt2) was “Not Active”.
In turn, `CSc1ccnc(Nc2ccc(Cl)c(OCC=C(C)C)c2)n1` gave a CC50 in the experiment on MT2 of 2.8 µM.
With `COc1ccnc(Nc2ccc(C)c(OCC=C(C)C)c2)n1`, in the experiment on MT2, the CC50 worked out at 41 µM. In addition, the EC50 in experiment [1] (setting [2]) was determined as 0.32 µM.
As to `CC/C(C)=C\COc1cc(Nc2nccs2)ccc1Cl`, it took 18 µM to reach half-maximal cytotoxicity with MT2 (CC50). For the same compound, the EC50 in experiment [1] (setting [2]) worked out at 1 µM.
For `COc1ccc(Nc2nc(CO)cs2)cc1OCC=C(C)C` the same measures were 80 µM and 9 µM.
For the compound `COc1cc(N)nc(Nc2ccc(Cl)c(OCC=C(C)C)c2)n1`, in the experiment with MT2, it took 19 µM to reach half-maximal cytotoxicity (CC50).
Compound `Clc1ccc(Nc2nccs2)cc1OCc1ccsc1` gave a CC50 with MT2 of 38 µM. The EC50 in experiment [1] (setting [2]) was determined as 5.5 µM.
Compound `Clc1ccc(Nc2nccs2)cc1OCc1cccs1` showed a CC50 in the experiment on MT2 of 38 µM. The EC50 in experiment [1] (setting [2]) was 10 µM.
The like results for `CC(C)=CCOc1cc(Nc2ncc(Br)c(N)n2)ccc1Cl` were, in that order, 12 µM and 0.7 µM.
In the experiment on MT2, `N#Cc1ccc(Nc2nccs2)cc1OCc1cccs1` gave a CC50 of 4.1 µM. In addition, the EC50 result in experiment [1] (mt2) is “Not Active”.
In the case of `Clc1ccc(Nc2nccs2)cc1OCC1CCCCC1`, the CC50 with MT2 was determined as 15 µM. Further, the EC50 result in experiment [1] (mt2) was “Not Active”.
For `CC(C)=CCOc1cc(Nc2nc(C)cc(N)n2)ccc1Cl` the same measures were < 0.004 µM and “Not Active”.
For `CC(C)=CCOc1cc(Nc2nc(N)cc(Cl)n2)ccc1Cl` the same measures were 0.014 µM and “Not Active”.
For the compound `Clc1ccc(Nc2nccs2)cc1OCc1ccco1`, it took 18 µM to reach half-maximal cytotoxicity with MT2 (CC50). Also, in experiment [1] (setting [2]), the EC50 is 4 µM.
